Assay results reported in ChEMBL document CHEMBL1142827, “The identification and optimization of a N-hydroxy urea series of flap endonuclease 1 inhibitors” (Bioorg Med Chem Lett, 2005).

Key:
Type in all cases: functional, Homo sapiens
T-24 [1] = test: Percent of viable cells by survival assay (colony forming) in T24 bladder carcinoma cells at 3 uM in the presence of 200 uM MMS
Procedure, shortened: (§1)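 Colony-forming survival assay in T24 bladder carcinoma cells. Compound was given alongside DMSO alone or methyl methanesulfonate (MMS) at 110, 150 or 200 μM. Survival is expressed relative to the DMSO-only control, set at 100. Values are the average of two independent experiments.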

T-24 [2] = test: Percent of viable cells by survival assay (colony forming) in T24 bladder carcinoma cells at 3 uM in the presence of 150 uM MMS; procedure, shortened: as §1
T-24 [3] = test: Percent of viable cells by survival assay (colony forming) in T24 bladder carcinoma cells at 1 uM in the presence of 150 uM MMS; procedure, shortened: as §1
T-24 [4] = test: Percent of viable cells by survival assay (colony forming) in T24 bladder carcinoma cells at 3 uM in the presence of 110 uM MMS; procedure, shortened: as §1
T-24 [5] = test: Percent of viable cells by survival assay (colony forming) in T24 bladder carcinoma cells at 1 uM in the presence of 200 uM MMS; procedure, shortened: as §1
T-24 [6] = test: Percent of viable cells by survival assay (colony forming) in T24 bladder carcinoma cells at 1 uM in the presence of 110 uM MMS; procedure, shortened: as §1
T-24 [7] = test: Percent of viable cells by survival assay (colony forming) in T24 bladder carcinoma cells at 3 uM in the presence of DMSO; procedure, shortened: as §1
T-24 [8] = test: Percent of viable cells by survival assay (colony forming) in T24 bladder carcinoma cells at 1 uM in the presence of DMSO; procedure, shortened: as §1

COc1cc(Cn2c(=O)n(O)c(=O)c3c(C)csc32)cc2c1OCO2
Viable cells (T-24 [1]): 0%
Viable cells (T-24 [2]): 6%
Viable cells (T-24 [3]): 12%
Viable cells (T-24 [4]): 11%
Viable cells (T-24 [5]): 2%
Viable cells (T-24 [6]): 24%
Viable cells (T-24 [7]): 86%
Viable cells (T-24 [8]): 100%

O=c1c2sccc2n(CC2COc3ccccc3O2)c(=O)n1O (stereo unspecified)
Viable cells (T-24 [1]): 4%
Viable cells (T-24 [2]): 5%
Viable cells (T-24 [3]): 6%
Viable cells (T-24 [4]): 11%
Viable cells (T-24 [5]): 4%
Viable cells (T-24 [6]): 18%
Viable cells (T-24 [7]): 87%
Viable cells (T-24 [8]): 96%
